Laboratory results as given in ChEMBL document CHEMBL3526048, “In vitro metabolism of rivoglitazone, a novel peroxisome proliferator-activated receptor γ agonist, in rat, monkey, and human liver microsomes and freshly isolated hepatocytes” (Drug Metab Dispos, 2011).

How the values were obtained:
[1] = Drug metabolism in rat hepatocytes assessed as formation of 3-(4-((6-methoxy-1-methyl-1H-benzo[d]imidazol-2-yl)methoxy)phenyl)-2-(methylsulfinyl)propanamide at 30 uM after 3 hrs by radio-HPLC/LC-MS/MS analysis in presence of NADPH-generating system/SAM; type: ADME, cell-based, Hepatocyte
[2] = (§1) Drug metabolism in human hepatocytes assessed as formation of (2S,3S,4S,5R,6R)-6-((1-carboxy-2-(4-((6-methoxy-1-methyl-1H-benzo[d]imidazol-2-yl)methoxy)phenyl)ethylthio)carbonylamino)-3,4,5-trihydroxytetrahydro-2H-pyran-2-carboxylic acid at 30 uM after 3 hrs by radio-HPLC/LC-MS/MS analysis in presence of UDPGA and UDPGA/SAM; type: ADME, cell-based, Hepatocyte
[3] = Drug metabolism in rat hepatocytes assessed as formation of 2-mercapto-3-(4-((6-methoxy-1-methyl-1H-benzo[d]imidazol-2-yl)methoxy)phenyl)propanamide at 30 uM after 3 hrs by radio-HPLC/LC-MS/MS analysis in presence of NADPH-generating system and NADPH-generating system/SAM; type: ADME, cell-based, Hepatocyte
[4] = Drug metabolism in human hepatocytes assessed as formation of 3-(4-((6-methoxy-1-methyl-1H-benzo[d]imidazol-2-yl)methoxy)phenyl)-2-(methylthio)propanoic acid at 30 uM after 3 hrs by radio-HPLC/LC-MS/MS analysis in presence of NADPH-generating system/SAM and UDPGA/SAM; type: ADME, cell-based, Hepatocyte
[5] = Drug metabolism in cynomolgus monkey liver microsomes assessed as formation of 3-(4-((6-methoxy-1-methyl-1H-benzo[d]imidazol-2-yl)methoxy)phenyl)-2-(methylsulfinyl)propanamide at 20 uM after 2 hrs by radio-HPLC/LC-MS/MS analysis in presence of NADPH-generating system/SAM; type: ADME, Macaca fascicularis
[6] = tested on: Liver microsome; assay: Drug metabolism in human liver microsomes assessed as formation of 3-(4-((6-methoxy-1-methyl-1H-benzo[d]imidazol-2-yl)methoxy)phenyl)-2-(methylsulfinyl)propanamide at 20 uM after 2 hrs by radio-HPLC/LC-MS/MS analysis in presence of NADPH-generating system/SAM; type: ADME
[7] = molecular target: T1, Cytochrome P450 3A4 (Homo sapiens, UniProt P08684); assay: Activity of human CYP3A4 expressed in microsomes isolated from baculovirus infected insect cell assessed as enzyme-mediated 5-hydroxy-5-(4-((6-methoxy-1-methyl-1H-benzo[d]imidazol-2-yl)methoxy)benzyl)thiazolidine-2,4-dione formation at 20 uM after 2 hrs by radio-HPLC/LC-MS/MS analysis in presence of NADPH-generating system and NADPH-generating system/SAM; type: ADME
[8] = molecular target: T1, Cytochrome P450 3A4; assay: Activity of human CYP3A4 expressed in microsomes isolated from baculovirus infected insect cell assessed as enzyme-mediated 3-(4-((6-methoxy-1-methyl-1H-benzo[d]imidazol-2-yl)methoxy)phenyl)-2-(methylsulfonyl)propanamide formation at 20 uM after 2 hrs by radio-HPLC/LC-MS/MS analysis in presence of NADPH-generating system/SAM; type: ADME
[9] = tested on: Liver microsome; assay: Drug metabolism in Sprague-Dawley rat liver microsomes assessed as formation of 5-(4-((6-hydroxy-1-methyl-1H-benzo[d]imidazol-2-yl)methoxy)benzyl)thiazolidine-2,4-dione at 20 uM after 2 hrs by radio-HPLC/LC-MS/MS analysis in presence of NADPH-generating system and NADPH-generating system/SAM; type: ADME
[10] = as §1, with “rat” for “human”; type: ADME, cell-based, Hepatocyte
[11] = tested on: Liver microsome; assay: Drug metabolism in Sprague-Dawley rat liver microsomes assessed as formation of 3-(4-((6-methoxy-1-methyl-1H-benzo[d]imidazol-2-yl)methoxy)phenyl)-2-(methylthio)propanoic acid at 20 uM after 2 to 4 hrs by radio-HPLC/LC-MS/MS analysis in presence of NADPH-generating system/SAM and UDPGA/SAM; type: ADME
[12] = molecular target: T2, UDP-glucuronosyltransferase 1A3 (Homo sapiens, UniProt P35503); assay: Activity of human UGT1A3 expressed in microsomes isolated from baculovirus infected insect cell assessed as enzyme-mediated 2-mercapto-3-(4-((6-methoxy-1-methyl-1H-benzo[d]imidazol-2-yl)methoxy)phenyl)propanamide formation at 20 uM after 4 hrs by radio-HPLC/LC-MS/MS analysis in presence of NADPH-generating system and NADPH-generating system/SAM in presence of UDPGA and UDPGA/SAM; type: ADME
T2 sequence (P35503 whole entry): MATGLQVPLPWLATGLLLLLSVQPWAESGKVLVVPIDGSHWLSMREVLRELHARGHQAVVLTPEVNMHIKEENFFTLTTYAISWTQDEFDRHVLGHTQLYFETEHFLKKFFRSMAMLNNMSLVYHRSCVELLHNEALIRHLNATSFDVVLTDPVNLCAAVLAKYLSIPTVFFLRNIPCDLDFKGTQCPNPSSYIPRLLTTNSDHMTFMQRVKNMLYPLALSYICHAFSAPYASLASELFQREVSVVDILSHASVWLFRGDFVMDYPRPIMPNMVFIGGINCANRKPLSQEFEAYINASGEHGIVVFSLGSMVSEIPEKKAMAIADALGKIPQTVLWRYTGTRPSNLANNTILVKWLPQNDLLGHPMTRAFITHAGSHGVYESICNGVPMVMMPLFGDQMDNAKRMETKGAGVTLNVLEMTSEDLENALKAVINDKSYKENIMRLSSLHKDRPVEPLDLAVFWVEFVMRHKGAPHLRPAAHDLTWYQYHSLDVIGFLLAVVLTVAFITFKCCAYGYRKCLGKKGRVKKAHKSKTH

[13] = molecular target: Cytochrome P450 3A5 (Homo sapiens, UniProt P20815); assay: Activity of human CYP3A5 expressed in microsomes isolated from baculovirus infected insect cell assessed as enzyme-mediated 2-mercapto-3-(4-((6-methoxy-1-methyl-1H-benzo[d]imidazol-2-yl)methoxy)phenyl)propanoic acid formation at 20 uM after 2 hrs by radio-HPLC/LC-MS/MS analysis in presence of NADPH-generating system; type: ADME
Outline: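 cDNA-expressed human CYP3A5 in baculovirus-insect-cell microsomes (1 mg/ml protein) was incubated with [¹⁴C]rivoglitazone (20 μM) in 50 mM potassium phosphate (pH 7.4) or 100 mM Tris-HCl (pH 7.5). NADPH-generating system: 2 mM NADP⁺, 20 mM glucose 6-phosphate, 2 units/ml G6PDH, 10 mM MgCl₂. Incubation ran 2 h at 37°C with shaking; insect-cell control supersomes served as control. Acetonitrile stop, supernatant concentrated, then radio-HPLC, LC-MS and LC-MS/MS.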

[14] = molecular target: Cytochrome P450 2C9 (Homo sapiens, UniProt P11712); assay: Activity of human CYP2C9 expressed in microsomes isolated from baculovirus infected insect cell assessed as enzyme-mediated (2S,3S,4S,5R,6R)-3,4,5-trihydroxy-6-(5-(4-((6-methoxy-1-methyl-1H-benzo[d]imidazol-2-yl)methoxy)benzyl)-2,4-dioxothiazolidin-3-yl)tetrahydro-2H-pyran-2-carboxylic acid formation at 20 uM after 2 hrs by radio-HPLC/LC-MS/MS analysis in presence of UDPGA and UDPGA/SAM; type: ADME
[15] = molecular target: T3, Cytochrome P450 2D6 (Homo sapiens, UniProt P10635); assay: Activity of human CYP2D6 expressed in microsomes isolated from baculovirus infected insect cell assessed as enzyme-mediated 3-(4-((6-methoxy-1-methyl-1H-benzo[d]imidazol-2-yl)methoxy)phenyl)-2-(methylthio)propanoic acid formation at 20 uM after 2 hrs by radio-HPLC/LC-MS/MS analysis in presence of NADPH-generating system/SAM and UDPGA/SAM; type: ADME
[16] = molecular target: T3, Cytochrome P450 2D6; assay: Activity of human CYP2D6 expressed in microsomes isolated from baculovirus infected insect cell assessed as enzyme-mediated 2-amino-3-((1-carboxy-2-(4-((6-methoxy-1-methyl-1H-benzo[d]imidazol-2-yl)methoxy)phenyl)ethyl)disulfanyl)propanoic acid formation at 20 uM after 2 hrs by radio-HPLC/LC-MS/MS analysis; type: ADME
Outline: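 Baculovirus-insect-cell microsomes expressing the human CYP (1 mg/ml protein) were incubated with [14C]rivoglitazone (20 μM) in 50 mM potassium phosphate (pH 7.4) or 100 mM Tris-HCl (pH 7.5) with an NADPH-generating system (2 mM NADP+, 20 mM glucose 6-phosphate, 2 units/ml G6PDH, 10 mM MgCl2) for 2 h at 37°C. Insect-cell control supersomes served as the control. Reactions were stopped with acetonitrile, and the concentrated supernatants were analysed by radio-HPLC, LC-MS and LC-MS/MS.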

T1 sequence (P08684 whole entry): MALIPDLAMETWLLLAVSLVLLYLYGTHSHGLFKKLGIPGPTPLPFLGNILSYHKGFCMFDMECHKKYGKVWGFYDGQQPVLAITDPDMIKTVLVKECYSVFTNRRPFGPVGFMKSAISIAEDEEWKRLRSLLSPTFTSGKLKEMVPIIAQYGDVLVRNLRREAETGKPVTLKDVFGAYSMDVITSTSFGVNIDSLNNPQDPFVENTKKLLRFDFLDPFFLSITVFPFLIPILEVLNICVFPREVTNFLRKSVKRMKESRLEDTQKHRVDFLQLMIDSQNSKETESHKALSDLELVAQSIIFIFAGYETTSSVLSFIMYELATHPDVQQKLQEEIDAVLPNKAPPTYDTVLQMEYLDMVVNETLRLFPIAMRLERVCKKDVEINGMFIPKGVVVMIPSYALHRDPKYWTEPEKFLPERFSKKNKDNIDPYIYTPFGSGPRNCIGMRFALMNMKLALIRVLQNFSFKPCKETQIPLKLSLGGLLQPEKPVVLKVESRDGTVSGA
T3 sequence (P10635 whole entry): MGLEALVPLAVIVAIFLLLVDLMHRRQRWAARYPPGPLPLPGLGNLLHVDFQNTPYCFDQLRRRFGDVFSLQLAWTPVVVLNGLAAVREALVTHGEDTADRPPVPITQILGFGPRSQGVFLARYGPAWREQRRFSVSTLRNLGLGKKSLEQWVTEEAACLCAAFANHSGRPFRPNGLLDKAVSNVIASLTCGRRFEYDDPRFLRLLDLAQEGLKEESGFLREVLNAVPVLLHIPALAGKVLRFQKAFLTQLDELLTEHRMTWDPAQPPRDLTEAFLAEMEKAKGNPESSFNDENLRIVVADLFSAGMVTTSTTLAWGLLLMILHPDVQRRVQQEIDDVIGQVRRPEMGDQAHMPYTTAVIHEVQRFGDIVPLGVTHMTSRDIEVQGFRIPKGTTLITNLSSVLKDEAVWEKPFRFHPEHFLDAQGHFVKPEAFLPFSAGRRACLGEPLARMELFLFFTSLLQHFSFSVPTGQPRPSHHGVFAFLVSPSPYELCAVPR
Cytochrome P450 2C9, sequence (P11712 whole entry): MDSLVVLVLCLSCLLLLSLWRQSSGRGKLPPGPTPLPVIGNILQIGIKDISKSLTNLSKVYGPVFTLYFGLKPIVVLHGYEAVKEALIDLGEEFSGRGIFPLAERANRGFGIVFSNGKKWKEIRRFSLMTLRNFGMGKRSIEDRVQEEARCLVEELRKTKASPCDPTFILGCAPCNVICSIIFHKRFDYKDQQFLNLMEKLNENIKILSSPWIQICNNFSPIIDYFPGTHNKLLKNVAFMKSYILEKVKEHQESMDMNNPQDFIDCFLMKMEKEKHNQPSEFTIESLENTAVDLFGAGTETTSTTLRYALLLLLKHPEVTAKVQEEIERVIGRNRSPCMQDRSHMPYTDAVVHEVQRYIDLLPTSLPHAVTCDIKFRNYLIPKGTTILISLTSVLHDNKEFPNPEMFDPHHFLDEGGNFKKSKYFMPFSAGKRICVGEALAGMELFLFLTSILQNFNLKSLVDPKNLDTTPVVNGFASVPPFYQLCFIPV
Cytochrome P450 3A5, sequence (P20815 whole entry): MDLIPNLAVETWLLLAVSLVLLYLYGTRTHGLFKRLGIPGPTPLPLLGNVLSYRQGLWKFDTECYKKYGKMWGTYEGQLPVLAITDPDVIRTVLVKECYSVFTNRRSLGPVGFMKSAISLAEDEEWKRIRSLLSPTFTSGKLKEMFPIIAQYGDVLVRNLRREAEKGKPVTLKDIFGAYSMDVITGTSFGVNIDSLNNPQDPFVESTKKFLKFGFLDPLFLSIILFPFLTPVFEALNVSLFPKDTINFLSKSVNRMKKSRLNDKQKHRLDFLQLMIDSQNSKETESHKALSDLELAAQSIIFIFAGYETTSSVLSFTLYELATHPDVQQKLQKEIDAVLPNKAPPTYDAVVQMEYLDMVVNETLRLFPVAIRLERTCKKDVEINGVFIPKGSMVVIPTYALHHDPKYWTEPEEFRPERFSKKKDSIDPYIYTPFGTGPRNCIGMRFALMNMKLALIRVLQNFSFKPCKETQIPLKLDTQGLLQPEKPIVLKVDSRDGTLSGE

Drug metabolism [1]: metabolite_detected | Drug metabolism [2]: metabolite_detected | Drug metabolism [3]: metabolite_not_detected | Drug metabolism [4]: metabolite_not_detected | Drug metabolism [5]: metabolite_detected | Drug metabolism [6]: metabolite_detected | Drug metabolism [7]: metabolite_detected | Drug metabolism [8]: metabolite_not_detected | Drug metabolism [9]: metabolite_detected | Drug metabolism [10]: metabolite_detected | Drug metabolism [11]: metabolite_detected | Drug metabolism [12]: metabolite_not_detected | Drug metabolism [13]: metabolite_detected | Drug metabolism [14]: metabolite_not_detected | Drug metabolism [15]: metabolite_not_detected | Drug metabolism [16]: metabolite_not_detected
SMILES: COc1ccc2nc(COc3ccc(C[14CH]4SC(=O)NC4=O)cc3)n(C)c2c1.Cl (racemic)
